25 molecules from ChEMBL document CHEMBL1148475, “Nonpeptide luteinizing hormone-releasing hormone antagonists derived from erythromycin A: design, synthesis, and biological activity of cladinose replacement analogues” (J Med Chem, 2004) can be followed below.

For experiment [1], the target named is T1, Gonadotropin-releasing hormone receptor (Homo sapiens, UniProt P30968).
T1 sequence (P30968 whole entry): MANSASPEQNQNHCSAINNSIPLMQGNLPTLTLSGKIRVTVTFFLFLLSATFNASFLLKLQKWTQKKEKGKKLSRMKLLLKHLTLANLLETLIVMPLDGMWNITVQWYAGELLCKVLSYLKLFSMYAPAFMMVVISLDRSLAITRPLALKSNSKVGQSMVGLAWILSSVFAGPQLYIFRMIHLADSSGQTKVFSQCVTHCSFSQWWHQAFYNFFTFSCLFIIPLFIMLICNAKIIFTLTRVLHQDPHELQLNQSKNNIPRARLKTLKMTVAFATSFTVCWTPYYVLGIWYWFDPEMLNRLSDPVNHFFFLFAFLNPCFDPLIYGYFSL
In words: In vitro binding affinity was determined against human Luteinizing hormone-releasing hormone (LHRH) receptor cloned in CHO cells. The format is cell-based.

The target in experiment [2] is T1, Gonadotropin-releasing hormone receptor. Nature of the experiment: In vitro binding affinity to human luteinizing hormone-releasing hormone (LHRH) receptor cloned in CHO cells. The class given is cell-based.
Experiment [3] has as its target T2, Gonadotropin-releasing hormone receptor (Rattus norvegicus, UniProt P30969).
T2 sequence (P30969 whole entry): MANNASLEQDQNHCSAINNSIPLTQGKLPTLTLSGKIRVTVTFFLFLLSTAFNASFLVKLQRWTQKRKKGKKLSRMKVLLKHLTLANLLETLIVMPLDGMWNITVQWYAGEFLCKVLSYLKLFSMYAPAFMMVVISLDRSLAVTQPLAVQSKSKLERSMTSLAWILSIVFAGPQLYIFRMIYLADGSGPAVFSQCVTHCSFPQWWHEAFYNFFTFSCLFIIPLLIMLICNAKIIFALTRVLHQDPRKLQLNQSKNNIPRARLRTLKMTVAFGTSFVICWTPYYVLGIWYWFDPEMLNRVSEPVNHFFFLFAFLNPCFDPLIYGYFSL
In words: In vitro binding affinity to rat luteinizing hormone-releasing hormone (LHRH) receptor cloned in CHO cells. The format is cell-based.

For experiment [4], the target named is Gonadotropin-releasing hormone receptor (Rattus norvegicus, UniProt P30969). In words: In vitro binding ability against Luteinizing hormone-releasing hormone release in rat pituitary cells. The format is cell-based, Pituitary gland cell. Conditions: read-out: pA2 (converted). An outline of the steps:
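Functional antagonism of LH release measured in cultured rat pituitary cells; potency expressed as pA2.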

Broadly, the Ki is the dissociation constant of the complex between target and ligand, obtained from inhibition or displacement. Regarding `CC[C@H]1OC(=O)[C@H](C)[C@@H](OC(=O)N2CCOC2)[C@H](C)[C@@H](OC2O[C@H](C)C[C@H](N(C)C(C)C)[C@H]2O)[C@@](C)(OC)C[C@@H](C)C(=O)[C@H](C)[C@H]2N(CCc3ccc(Cl)cc3)C(=O)O[C@]12C` (stereo partly drawn), the Ki in experiment [1] is 200 nM.
In the case of `CC[C@H]1OC(=O)[C@H](C)[C@@H](O)[C@H](C)[C@@H](OC2O[C@H](C)C[C@H](N(C)C(C)C)[C@H]2O)[C@@](C)(OC)C[C@@H](C)C(=O)[C@H](C)[C@H]2N(CCc3ccc(Cl)cc3)C(=O)O[C@]12C` (stereo partly drawn), the Ki in experiment [2] is 10000 nM; in experiment [3], 2510 nM.
Turning to `CC[C@H]1OC(=O)[C@H](C)[C@@H](OC(=O)N2C(=O)OC[C@@H]2C)[C@H](C)[C@@H](OC2O[C@H](C)C[C@H](N(C)CC3CC3)[C@H]2O)[C@@](C)(OC)C[C@@H](C)C(=O)[C@H](C)[C@H]2N(CCc3ccc(F)c(Cl)c3)C(=O)O[C@]12C` (stereo partly drawn), in experiment [4], the Kb was 0.479 nM. The Ki in experiment [2] is 0.331 nM; in experiment [3] it was 0.107 nM.
Regarding `CC[C@H]1OC(=O)[C@H](C)[C@@H](OC(=O)N2CCNC2=O)[C@H](C)[C@@H](OC2O[C@H](C)C[C@H](N(C)C(C)C)[C@H]2O)[C@@](C)(OC)C[C@@H](C)C(=O)[C@H](C)[C@H]2N(CCc3ccc(Cl)cc3)C(=O)O[C@]12C` (stereo partly drawn), the inhibition constant (Ki) is 2040 nM in experiment [2] and 219 nM in experiment [3].
Taken in the same sequence, the figures for `CC[C@H]1OC(=O)[C@H](C)[C@@H](OC(=O)N2CCCC2)[C@H](C)[C@@H](OC2O[C@H](C)C[C@H](N(C)C(C)C)[C@H]2O)[C@@](C)(OC)C[C@@H](C)C(=O)[C@H](C)[C@H]2N(CCc3ccc(Cl)cc3)C(=O)O[C@]12C` (stereo partly drawn) were 1620 nM and 112 nM.
In the case of `CC[C@H]1OC(=O)[C@H](C)[C@@H](OC(=O)N2CC(C)OC2=O)[C@H](C)[C@@H](OC2O[C@H](C)C[C@H](N(C)C(C)C)[C@H]2O)[C@@](C)(OC)C[C@@H](C)C(=O)[C@H](C)[C@H]2N(CCc3ccc(Cl)cc3)C(=O)O[C@]12C` (stereo partly drawn), the figures for the Ki in experiment [2] and in experiment [3] were 36.3 nM and 7.94 nM, respectively.
Taken in the same sequence, the figures for `CC[C@H]1OC(=O)[C@H](C)[C@@H](OC(=O)C2CCOC2)[C@H](C)[C@@H](OC2O[C@H](C)C[C@H](N(C)C(C)C)[C@H]2O)[C@@](C)(OC)C[C@@H](C)C(=O)[C@H](C)[C@H]2N(CCc3ccc(Cl)cc3)C(=O)O[C@]12C` (stereo partly drawn) were 214 nM and 14.1 nM.
As for `CC[C@H]1OC(=O)[C@H](C)[C@@H](OC(=O)CC(C)C)[C@H](C)[C@@H](OC2O[C@H](C)C[C@H](N(C)C(C)C)[C@H]2O)[C@@](C)(OC)C[C@@H](C)C(=O)[C@H](C)[C@H]2N(CCc3ccc(Cl)cc3)C(=O)O[C@]12C` (stereo partly drawn), the inhibition constant (Ki) in experiment [2] was 2040 nM; in experiment [3], 141 nM.
Taken in the same sequence, the figures for `CC[C@H]1OC(=O)[C@H](C)[C@@H](OC(=O)N2C(=O)OC[C@@H]2C)[C@H](C)[C@@H](OC2O[C@H](C)C[C@H](N(C)C3CCCC3)[C@H]2O)[C@@](C)(OC)C[C@@H](C)C(=O)[C@H](C)[C@H]2N(CCc3ccc(Cl)cc3)C(=O)O[C@]12C` (stereo partly drawn) were 38 nM and 1.17 nM.
For the molecule `CC[C@H]1OC(=O)[C@H](C)[C@@H](OC2C[C@@](C)(OC)[C@@H](O)[C@H](C)O2)[C@H](C)[C@@H](OC2O[C@H](C)C[C@H](N(C)C(C)C)[C@H]2O)[C@@](C)(OC)C[C@@H](C)C(=O)[C@H](C)[C@H]2N(CCc3ccc(Cl)cc3)C(=O)O[C@]12C` (stereo partly drawn), the Ki is 22.4 nM in experiment [2] and 4.47 nM in experiment [3].
For the molecule `CC[C@H]1OC(=O)[C@H](C)[C@@H](OC(=O)N2C(=O)OC[C@@H]2C)[C@H](C)[C@@H](OC2O[C@H](C)C[C@H](N(C)C(C)C)[C@H]2O)[C@@](C)(OC)C[C@@H](C)C(=O)[C@H](C)[C@H]2N(CCc3ccc(Cl)c(Cl)c3)C(=O)O[C@]12C` (stereo partly drawn), the Kb in experiment [4] is 1.78 nM. For the same molecule, the figures for the Ki in experiment [2] and in experiment [3] were 15.1 nM and 0.234 nM, respectively.
`CC[C@H]1OC(=O)[C@H](C)[C@@H](OC(=O)N2CCOC2=O)[C@H](C)[C@@H](OC2O[C@H](C)C[C@H](N(C)C(C)C)[C@H]2O)[C@@](C)(OC)C[C@@H](C)C(=O)[C@H](C)[C@H]2N(CCc3ccc(Cl)cc3)C(=O)O[C@]12C` (stereo partly drawn): the results for the inhibition constant Ki in experiment [2] and in experiment [3] were 115 nM and 2.14 nM, respectively.
`CC[C@H]1OC(=O)[C@H](C)[C@@H](OC(=O)N2C(=O)O[C@H](C)[C@@H]2C)[C@H](C)[C@@H](OC2O[C@H](C)C[C@H](N(C)C(C)C)[C@H]2O)[C@@](C)(OC)C[C@@H](C)C(=O)[C@H](C)[C@H]2N(CCc3ccc(Cl)cc3)C(=O)O[C@]12C` (stereo partly drawn): the “Log Ki” value in experiment [2] (cho) is given as under -7. This molecule showed a Ki in experiment [3] of 2.88 nM.
Regarding `CC[C@H]1OC(=O)[C@H](C)[C@@H](OC(=O)N2C(=O)OCC2(C)C)[C@H](C)[C@@H](OC2O[C@H](C)C[C@H](N(C)C(C)C)[C@H]2O)[C@@](C)(OC)C[C@@H](C)C(=O)[C@H](C)[C@H]2N(CCc3ccc(Cl)cc3)C(=O)O[C@]12C` (stereo partly drawn), the inhibitory constant (Ki) in experiment [2] was 79.4 nM; in experiment [3], 8.91 nM.
As for `CC[C@H]1OC(=O)[C@H](C)[C@@H](OC(=O)N2CCOCC2)[C@H](C)[C@@H](OC2O[C@H](C)C[C@H](N(C)C(C)C)[C@H]2O)[C@@](C)(OC)C[C@@H](C)C(=O)[C@H](C)[C@H]2N(CCc3ccc(Cl)cc3)C(=O)O[C@]12C` (stereo partly drawn), the Ki in experiment [2] was 5620 nM; in experiment [3], 427 nM.
Take `CC[C@H]1OC(=O)[C@H](C)[C@@H](OC(=O)N2C(=O)OC[C@@H]2C)[C@H](C)[C@@H](OC2O[C@H](C)C[C@H](N(C)C(C)C)[C@H]2O)[C@@](C)(OC)C[C@@H](C)C(=O)[C@H](C)[C@H]2N(CCc3ccc(Cl)cc3)C(=O)O[C@]12C` (stereo partly drawn): the Ki in experiment [2] was 18.6 nM; in experiment [3], 2.88 nM.
Taken in the same sequence, the figures for `CC[C@H]1OC(=O)[C@H](C)[C@@H](OC(=O)N2CCOC2C)[C@H](C)[C@@H](OC2O[C@H](C)C[C@H](N(C)C(C)C)[C@H]2O)[C@@](C)(OC)C[C@@H](C)C(=O)[C@H](C)[C@H]2N(CCc3ccc(Cl)cc3)C(=O)O[C@]12C` (stereo partly drawn) were 794 nM and 120 nM.
For `CC[C@H]1OC(=O)[C@H](C)[C@@H](OC(=O)N2C(=O)OC[C@@H]2C)[C@H](C)[C@@H](OC2O[C@H](C)C[C@H](N(C)C3CCCC3)[C@H]2O)[C@@](C)(OC)C[C@@H](C)C(=O)[C@H](C)[C@H]2N(CCc3ccc(Cl)c(Cl)c3)C(=O)O[C@]12C` (stereo partly drawn), in experiment [4], the Kb is 0.135 nM. Besides, the Ki in experiment [2] is 5.62 nM; in experiment [3], 0.692 nM.
In the case of `CC[C@H]1OC(=O)[C@H](C)[C@@H](OC(=O)N2C(=O)OC[C@H]2CC(C)C)[C@H](C)[C@@H](OC2O[C@H](C)C[C@H](N(C)C(C)C)[C@H]2O)[C@@](C)(OC)C[C@@H](C)C(=O)[C@H](C)[C@H]2N(CCc3ccc(Cl)cc3)C(=O)O[C@]12C` (stereo partly drawn), the inhibition constant (Ki) in experiment [2] is 275 nM; in experiment [3] it was 692 nM.
As to `CC[C@H]1OC(=O)[C@H](C)[C@@H](OC(=O)N2C(=O)OC[C@@H]2C)[C@H](C)[C@@H](O[C@@H]2O[C@H](C)C[C@H](N(C)CC3CC3)[C@H]2O)[C@@](C)(OC)C[C@@H](C)C(=O)[C@H](C)[C@H]2N(CCc3ccc(Cl)c(Cl)c3)C(=O)O[C@]12C`, in experiment [4], the Kb is 1.74 nM. For the same molecule, the inhibition constant (Ki) is 1.86 nM in experiment [2] and 0.676 nM in experiment [3].
In the case of `CC[C@H]1COC(=O)N1C(=O)O[C@H]1[C@H](C)[C@@H](OC2O[C@H](C)C[C@H](N(C)C(C)C)[C@H]2O)[C@@](C)(OC)C[C@@H](C)C(=O)[C@H](C)[C@H]2N(CCc3ccc(Cl)cc3)C(=O)O[C@]2(C)[C@@H](CC)OC(=O)[C@@H]1C` (stereo partly drawn), the Ki in experiment [2] was 66.1 nM; in experiment [3], 6.31 nM.
Turning to `CC[C@H]1OC(=O)[C@H](C)[C@@H](OC(=O)N2CCN(C)C2=O)[C@H](C)[C@@H](OC2O[C@H](C)C[C@H](N(C)C(C)C)[C@H]2O)[C@@](C)(OC)C[C@@H](C)C(=O)[C@H](C)[C@H]2N(CCc3ccc(Cl)cc3)C(=O)O[C@]12C` (stereo partly drawn), the inhibition constant Ki in experiment [2] is 4680 nM; in experiment [3] it was 1230 nM.
Taken in the same sequence, the figures for `CC[C@H]1OC(=O)[C@H](C)[C@@H](OC(=O)C2CCCC2)[C@H](C)[C@@H](OC2O[C@H](C)C[C@H](N(C)C(C)C)[C@H]2O)[C@@](C)(OC)C[C@@H](C)C(=O)[C@H](C)[C@H]2N(CCc3ccc(Cl)cc3)C(=O)O[C@]12C` (stereo partly drawn) were 631 nM and 50.1 nM.
Taken in the same sequence, the figures for `CC[C@H]1OC(=O)[C@H](C)[C@@H](OC(=O)N2C(=O)OC[C@H]2C)[C@H](C)[C@@H](OC2O[C@H](C)C[C@H](N(C)C(C)C)[C@H]2O)[C@@](C)(OC)C[C@@H](C)C(=O)[C@H](C)[C@H]2N(CCc3ccc(Cl)cc3)C(=O)O[C@]12C` (stereo partly drawn) were 49 nM and 5.25 nM.
Taken in the same sequence, the figures for `CCC1CN(C(=O)O[C@H]2[C@H](C)[C@@H](OC3O[C@H](C)C[C@H](N(C)C(C)C)[C@H]3O)[C@@](C)(OC)C[C@@H](C)C(=O)[C@H](C)[C@H]3N(CCc4ccc(Cl)cc4)C(=O)O[C@]3(C)[C@@H](CC)OC(=O)[C@@H]2C)C(=O)O1` (stereo partly drawn) were 562 nM and 18.2 nM.
